cytoskel mod: alters cytoskeleton assembly in HUVEC cells | HUVEC TNFa F-actin phalloidin imaging, high content | inhibition, % at 2 µM | hit rate 0.18% among 91,000 | AID 836;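 active means inhibition above the batch mean plus 3 SD and confirmed as a hit by visual image inspection, cut at about 30% in these data, passing the limit was not always enough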
E-sel TNF inh: blocks E-selectin expression induced by TNF alpha. HUVEC TNFa-induced E-selectin immunofluorescence, high content. inhibition, % at 2 µM. hit rate 0.71% among 120,000. AID 1246;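 active means inhibition above the batch mean plus 3 SD, and confirmed as a hit on visual image review, cut at about 43% in these data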;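 further: 0% = TNF-stimulated DMSO wells and 100% = unstimulated control wells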
FAK blocker: inhibitors of human focal adhesion kinase; Q05397; biochemical FAK kinase activity assay; inhibition, %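 (tested at 7 µM)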; AID 727; hit rate 0.84% among 97,000; in the data active means inhibition above about 19%;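 further: 0% = DMSO and 100% = reference compound high control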
PLK1 kinase inh: inhibitors of human PLK1 kinase | AID 619 | recombinant PLK1 kinase, TR-FRET peptide phosphorylation | hit rate 0.53% among 97,000 | P53350 | inhibition, % at 10 µM;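 active means inhibition of 50% or more in the single-concentration screen; inactive means inhibition below 50%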;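 further: 0% = DMSO max control and 100% = H-89 dihydrochloride min control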
PLK1 PBD inh: inhibitors of human Plk1 polo box domain binding. AID 693. inhibition, %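 (tested at about 20 µM)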. Plk1 PBD phosphopeptide binding, fluorescence polarization. hit rate 0.13% among 97,000; in the data active means inhibition above about 34%, passing the limit was not always enough
HIV Rev-RRE inh: disrupts HIV-1 Rev binding to RRE RNA | Rev peptide-RRE RNA binding, FRET | inhibition, % at 8 µM | hit rate 0.79% among 97,000;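 active means inhibition above the screen-wide mean plus 3 SD, cut at about 35% in these data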;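 further: 0% = median DMSO wells and 100% = median Neomycin B control wells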
Target sequence (P05866 whole entry, looked up): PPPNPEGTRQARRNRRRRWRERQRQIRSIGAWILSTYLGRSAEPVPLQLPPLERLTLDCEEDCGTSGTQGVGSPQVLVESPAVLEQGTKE
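assay system = Cy5-tagged RRE RNA duplex with fluorescein-tagged Rev peptide | incubation = 5 + 15 min at 25 °C | also added = labelled Rev peptide | measure = % inhibition of FRET ratio versus controls | benchmarks = DMSO wells as 0% and neomycin B wells as 100% inhibition | measured by = FRET fluorescence readout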
* = called active by the depositor; nt = not tested or not shown; [ ] = remark or other dose. An excerpt weighted towards active compounds, which were near 2.2% of everything screened.

SMILES	cytoskel mod	E-sel TNF inh	FAK blocker	PLK1 kinase inh	PLK1 PBD inh	HIV Rev-RRE inh
Cc1ccc(/C=C/C(=O)C2C(=O)c3ccccc3C2=O)cc1	19.0	65.7*	-6.3	4.9	-27.4	-2.6
O=C(O)c1ccccc1-c1nc2ccccc2[nH]1	nt	-46.5	nt	nt	nt	nt
COc1cc(NC(=O)c2ccco2)c(C(=O)OCC(=O)c2c[nH]c3ccccc23)cc1OC	nt	10.6	nt	nt	nt	nt
COc1ccc(C(C(=O)NCCC(C)C)N(CCN2CCOCC2)C(=O)Cn2nnc3ccccc32)c(OC)c1 (stereo unspecified)	nt	-10.2	nt	nt	nt	nt
Cc1ccccc1Cn1c(C(=O)OC(C)C)cc2c1ccn2C	-10.4	-15.7	-2.5	-5.7	-10.4	-1.4
CCc1ccccc1OCC(=O)OCC(=O)c1c(N)n(C)c(=O)n(C)c1=O	nt	-9.9	nt	nt	nt	nt
CCCN1C=CC(=C2C(=O)c3ccccc3C2=O)C=C1	nt	11.5	nt	nt	nt	nt
Cc1ccccc1NC(=O)CCC(=O)N/N=C/c1ccncc1	nt	nt	nt	22.6	nt	nt
O=C(Nc1nccs1)c1cccc(N2C(=O)c3cccc4c([N+](=O)[O-])ccc(c34)C2=O)c1	-5.8	-13.0	-0.6	-12.6	-11.2	50.8*
CNc1c([N+](=O)[O-])cnn1-c1ccc(Cl)cc1	50.0*	-35.6	-2.5	-6.4	-4.0	9.0
CCCCNC(=O)c1ccc2nc(-c3ccco3)c(-c3ccco3)nc2c1	nt	-10.7	nt	nt	nt	nt
COC(=O)c1cc2sc(Cl)cc2n1CC(=O)Nc1cccc(SC)c1	33.7	65.2*	-2.7	-18.9	0.4	1.0
NS(=O)(=O)c1ccc(N/N=C/c2ccccc2Br)cc1	nt	13.9	nt	nt	nt	nt
COc1ccccc1NS(=O)(=O)c1ccc(NC(C)=O)cc1	-12.1	17.3	0.6	-7.0	-6.5	5.9
Oc1ccc(N=Nc2n[nH]c(-c3ccc(Cl)cc3)n2)cc1	51.5*	-9.9	7.4	-9.7	-20.8	11.1
Cc1ccc2nc(-c3ccc(NC(=O)CCN4C(=O)c5ccccc5C4=O)cc3)sc2c1	nt	65.0*	nt	nt	nt	nt
COc1cccc(/C=C/C(=O)c2c(O)cc(C)oc2=O)c1O	nt	-53.5	-0.8	-1.0	-28.4	10.5
COc1cccc(C(C)NC(=O)c2c(F)cccc2Cl)c1 (stereo unspecified)	nt	61.5*	nt	nt	nt	nt
Fc1ccc(CNc2nc(-c3ccccc3)nc3ccccc23)cc1	nt	99.8*	nt	nt	nt	nt
CCOc1ccc(C2C(C(=O)C3CC3)N3C=C(C#N)C=CC3C2(C#N)C#N)cc1 (stereo unspecified)	10.7	-18.7	2.4	-3.6	-8.9	47.9*
c1ccc(-n2nnnc2-c2cnc(-c3ccncc3)nc2-c2cccs2)cc1	13.6	0.7	30.0*	-0.1	-29.2	3.1
CC(C)c1ccc(-c2nc(N3CCCC3)nc3n[nH]c(N)c23)cc1	nt	-17.1	nt	nt	nt	nt
Cc1c(NC(=O)CCc2ccccc2)cccc1[N+](=O)[O-]	nt	-9.4	nt	nt	nt	nt
Nc1c(C(=O)NC2CCCC2)c2nc3ccccc3nc2n1N	47.2*	nt	3.4	1.1	7.7	21.3
COc1cc(NC(=O)CCNS(=O)(=O)c2ccc3c(c2)CCC(=O)N3)cc(OC)c1	nt	-26.5	nt	nt	nt	nt
SMILES	cytoskel mod	E-sel TNF inh	FAK blocker	PLK1 kinase inh	PLK1 PBD inh	HIV Rev-RRE inh
C/C(=N\NC(=O)c1cccs1)c1cccnc1	nt	0.1	nt	nt	nt	nt
COc1ccc(OC)c2c1C(=O)c1ccccc1C2=O	16.4	-25.7	1.2	-13.6	31.6	75.1*[fluorescence artefact?]
O=C(COC(=O)CCc1ccc(S(=O)(=O)N2CCOCC2)cc1)NC1CCCC1	nt	62.9*	nt	nt	nt	nt
C=CCn1c(COc2ccc(Cl)cc2)nnc1SCC(=O)N/N=C/c1cccc(O)c1	65.6*	-6.7	-1.3	-9.0	-14.5	1.9
CCCc1cc(-n2ccnc2)n2c(nc3ccccc32)c1C#N	12.7	-0.5	4.3	-4.2	-161.3	117.5*[fluorescence artefact?]
CCCC(=O)Nc1nc2c(OC)ccc(OC)c2s1	nt	nt	2.8	62.7*	0.3	0.1
C=CCNC(=O)NC(=O)COC(=O)c1cccnc1SC	58.0	11.7	-0.2	-3.5	6.2	7.0
C=CCN1C(c2cccc(C(F)(F)F)c2)=CS/C1=C(/C#N)c1nnc(N2CCOCC2)n1-c1ccccc1	nt	72.1*	nt	nt	nt	nt
Cc1ccccc1NC(=O)c1ccc(CSc2ncccn2)cc1	6.0	60.8*	0.0	-4.3	7.3	1.1
COC(=O)/C=C/S(=O)(=O)c1ccc(NC(C)=O)cc1	-6.1	92.3*	-0.5	-12.8	-19.9	9.5

Screening data from PubChem BioAssay.
